Most compounds without a hit are left out; they make up all but 1.4% or so of the library.
Avidin bead fluor = compound fluoresces at 488/530 nm on avidin beads; fluorescence (KMESF) at 10 µM; 220,000 tested, 0.38% active; compound fluorescence 488/530 nm, flow cytometry; stronger effect = higher value; in the data active means fluorescence above about 47
GSH bead fluor = GSH bead compound fluorescence profile; GSH beads flow cytometry, compound fluorescence 488/530 nm; stronger effect = higher value; fluorescence (KMESF) at 10 µM; AID 1776; 190,000 tested, 0.25% active; in the data active means fluorescence above about 89;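 further: glutathione beads carrying GST-tagged Bcl family fusion proteins plus one bare bead set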
PMI activator = phosphomannose isomerase (human) activation. AID 1214. purified human PMI, coupled resazurin fluorescence, 20 min; stronger effect = higher value; 1 = vehicle control, 0 substrate-free wells. 190,000 tested, 0.005% active. P34949. activation factor at 20 µM;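 active means activation factor of 2 or more at 20 µM, relative to plate controls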
NCF1 inh = p47phox (human) inhibition; p47phox/p22phox peptide binding, fluorescence polarization, 2 h; inhibition, % at 24.7 µM; 220,000 tested, 0.53% active;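 active means inhibition above about 30%, limit read from the data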
Target sequence (P14598 whole entry, looked up): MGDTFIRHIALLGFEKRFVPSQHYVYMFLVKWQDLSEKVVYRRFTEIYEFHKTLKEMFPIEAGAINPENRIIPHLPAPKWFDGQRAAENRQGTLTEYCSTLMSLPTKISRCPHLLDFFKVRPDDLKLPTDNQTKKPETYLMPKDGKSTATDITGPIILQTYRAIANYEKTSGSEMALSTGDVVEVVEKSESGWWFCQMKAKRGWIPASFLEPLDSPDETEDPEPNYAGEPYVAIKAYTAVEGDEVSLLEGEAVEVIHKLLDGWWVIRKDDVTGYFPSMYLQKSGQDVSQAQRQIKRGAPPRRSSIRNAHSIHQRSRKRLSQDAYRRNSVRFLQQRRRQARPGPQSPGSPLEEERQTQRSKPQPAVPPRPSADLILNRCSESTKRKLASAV
PMI act hi M6P = PMI (human) activation, high substrate | activation factor at 20 µM | 190,000 tested, 0.34% active | P34949 | coupled PMI enzyme assay, resazurin fluorescence, 20 min; stronger effect = higher value; 1 = untreated enzyme, 0 = substrate-free blank | AID 1216;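 active means activation factor of 2 or more at 20 µM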
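Test system: human phosphomannose isomerase with PGI, G6PDH, diaphorase coupling enzymes; amount: 15 ng/mL PMI; incubation: enzyme reaction with compound 20 min at room temperature; technique: resorufin fluorescence (Ex 544/Em 590 nm) from resazurin via diaphorase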
Diaphorase act = counter-screen for diaphorase-based assays: diaphorase activators and chemical reducers; Diaphorase/resazurin coupled assay, resorufin fluorescence, 16 min; stronger effect = higher value; 1 = vehicle wells, 0 = NADH-free wells; activation factor at 20 µM; 190,000 tested, 0.005% active; AID 1229;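 active means diaphorase activity raised at least twofold by the compound at 20 µM; inactive means activation factor below 2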
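Test system: Clostridium kluyveri diaphorase, purified enzyme; input: enzyme 0.07 U/mL final; buffer or medium: 50 mM HEPES pH 7.4 with 4.542 mM MgCl2, 0.005% Tween 20; also added: 0.114 mM NADH and 0.1 mM resazurin, final amounts; schedule: 16 min enzyme reaction, ambient temperature; technique: fluorescence of resorufin, 544 nm excitation, 590 nm emission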
Of the large screens only hits and unclear results are named; the others gave an inactive call.

Cc1[nH]ccc(=O)c1OCc1ccc(Cl)cc1	none
CC(CN1CCCCC1)C(=O)NNC(=O)C12CC3CC(CC(C3)C1)C2 (centres undefined)	none
O=C(Nc1cccc2ccccc12)NC1CCS(=O)(=O)C1 (centres undefined)	Avidin bead fluor 58
Cc1cc(=O)[nH]c(N=N/C(=N/Nc2ccccc2C)c2ccccc2)n1	none
COCCNC(=O)C1(C)Oc2ccccc2NC1=O (centres undefined)	GSH bead fluor 260
CCOC(=O)CN(C(=O)CNC(=O)c1cccs1)C(C(=O)NC1CCCCC1)c1cccnc1 (centres undefined)	none
Cc1[nH]ccc(=O)c1OCc1ccccc1	NCF1 inh 59
CCn1c(SC(C)C)nnc1-c1cc(-c2ccccc2)sc1N	none
CC/C(=N/Nc1ccccc1C)c1cnnc(SC)n1	PMI act hi M6P 2.3
Cc1c(C(=O)Nc2ccc(F)cc2)cn2c(nc3ccccc32)c1C#N	none (no result: GSH bead fluor, PMI activator, PMI act hi M6P, Diaphorase act)
Cc1cc(C)nc(Nc2ncc(O)n2-c2ccc(C)c(C)c2)n1	Avidin bead fluor 56
CN(C)C(=O)CSc1nc2ccccc2c(=O)[nH]1	Avidin bead fluor 165
COc1ccccc1-c1nc2ccccc2c(=O)n1NC(=O)c1cccs1	GSH bead fluor 108
Cc1cccc(-c2nc3ccccc3c3nncn23)c1	none
Cc1ccc(N(CC(O)Cn2nc(C)cc2C)S(=O)(=O)c2ccc3ccccc3c2)cc1 (centres undefined)	none
COc1ccc(N(C(=O)C(C)C)S(=O)(=O)c2cccc3cccnc23)cc1	NCF1 inh 59
Cc1cccc(C)c1NC(=O)COc1cccc(/C=N/NC(=O)C(=O)NCc2ccccc2)c1	Avidin bead fluor 57
Cc1cc(C)n(CC(O)CN(c2ccccc2)S(=O)(=O)c2ccccc2)n1 (centres undefined)	Avidin bead fluor 67
Cc1ccc(C(=O)Nc2cccnc2N2CCN(C)CC2)cc1	none
CCc1cc2c(=O)nc3n(c2s1)Cc1ccccc1/C3=C(/O)c1ccc(F)cc1	none
NC(=S)N/N=C/c1ccc(Br)o1	none
Cc1ccc(-n2c(C)cc(C3N=C(N)Nc4nc5ccccc5n43)c2C)c(C)c1 (centres undefined)	NCF1 inh 30
CC(Cc1cccnc1)NC(=O)CCc1nnc(-c2ccccc2)o1 (centres undefined)	none
CSc1nncc(/C(C)=N\Nc2cccc(C)c2)n1	PMI act hi M6P 2.4
Cc1cc(C)c(C)c(S(=O)(=O)N2CCC(C(=O)OCC(=O)N3c4ccccc4NC(=O)C3(C)C)CC2)c1C	none
CC(=O)Nc1cccc(OCC(=O)Nc2ccccc2)c1	none
C/C(=N\NC(=O)COc1ccc(C)cc1[N+](=O)[O-])c1cccs1	none
CCC(C)(C)NC(=O)C1CCN(S(=O)(=O)c2cccs2)CC1	Avidin bead fluor 80
CCn1c(C)cc2c(c1=O)C(c1ccc3c(c1)OCO3)C(C#N)=C(N)O2 (centres undefined)	Avidin bead fluor 63
CC(=O)Nc1cccc(OCC(=O)NS(=O)(=O)c2ccc(Cl)cc2)c1	GSH bead fluor 99
CCOC(=O)C(C)On1c(-c2ccccc2)nc2ccc([N+](=O)[O-])cc21 (centres undefined)	PMI act hi M6P 2
Cc1cc(C)nc(Nc2ncc(O)n2-c2ccc(C)c(Cl)c2)n1	none
O=C(NCc1nc2ccccc2[nH]1)C1CCCCC1	NCF1 inh 78
CCN1CCN(Cc2ccc(NC(=O)c3cc(NC(=O)c4ccno4)cc(OC)c3)cc2C(F)(F)F)CC1	none (no result: GSH bead fluor, PMI activator, PMI act hi M6P, Diaphorase act)
CCSc1oc(-c2ccco2)nc1S(=O)(=O)c1ccc(F)cc1	none
CCOC(=O)CSC(CC)C(=O)Nc1nnc(C(C)C)s1 (centres undefined)	none
O=C(Nc1ccccc1N(C(=O)c1ccco1)S(=O)(=O)c1cccs1)c1ccco1	GSH bead fluor 275
Fc1cccc(/C=C2\CCCC3=C2NC(=S)NC3c2cccc(F)c2)c1 (centres undefined)	none (no result: GSH bead fluor, PMI activator, PMI act hi M6P, Diaphorase act)
